Assay results from PubChem BioAssay AID652185 (Vanderbilt Specialized Chemistry Center, 2013).
Calls of active or inactive are those of the source. How the calls were made is not given here.

Target: Metabotropic glutamate receptor 2 (Rattus norvegicus) (UniProt P31421)
Assay: off-target modulation of rat mGlu2, profiling panel, selectivity assay for mGlu5 silent allosteric modulators, cell-based, HEK293A, Galpha15, calcium mobilization (AID 652185)
Settings: HEK293A rmGlu2+Galpha15, Fluo4 calcium mobilization, glutamate CRC
In short: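 System: rat mGlu2 plus Galpha15 in HEK293A cells / Times: 60 min 37 °C dye load, compound 60 s pre-glutamate / Dosing: 10 µM compound, 1% DMSO / Detection: Fluo4 calcium fluorescence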

Sequence of Metabotropic glutamate receptor 2 (Rattus norvegicus) (P31421 whole entry, looked up): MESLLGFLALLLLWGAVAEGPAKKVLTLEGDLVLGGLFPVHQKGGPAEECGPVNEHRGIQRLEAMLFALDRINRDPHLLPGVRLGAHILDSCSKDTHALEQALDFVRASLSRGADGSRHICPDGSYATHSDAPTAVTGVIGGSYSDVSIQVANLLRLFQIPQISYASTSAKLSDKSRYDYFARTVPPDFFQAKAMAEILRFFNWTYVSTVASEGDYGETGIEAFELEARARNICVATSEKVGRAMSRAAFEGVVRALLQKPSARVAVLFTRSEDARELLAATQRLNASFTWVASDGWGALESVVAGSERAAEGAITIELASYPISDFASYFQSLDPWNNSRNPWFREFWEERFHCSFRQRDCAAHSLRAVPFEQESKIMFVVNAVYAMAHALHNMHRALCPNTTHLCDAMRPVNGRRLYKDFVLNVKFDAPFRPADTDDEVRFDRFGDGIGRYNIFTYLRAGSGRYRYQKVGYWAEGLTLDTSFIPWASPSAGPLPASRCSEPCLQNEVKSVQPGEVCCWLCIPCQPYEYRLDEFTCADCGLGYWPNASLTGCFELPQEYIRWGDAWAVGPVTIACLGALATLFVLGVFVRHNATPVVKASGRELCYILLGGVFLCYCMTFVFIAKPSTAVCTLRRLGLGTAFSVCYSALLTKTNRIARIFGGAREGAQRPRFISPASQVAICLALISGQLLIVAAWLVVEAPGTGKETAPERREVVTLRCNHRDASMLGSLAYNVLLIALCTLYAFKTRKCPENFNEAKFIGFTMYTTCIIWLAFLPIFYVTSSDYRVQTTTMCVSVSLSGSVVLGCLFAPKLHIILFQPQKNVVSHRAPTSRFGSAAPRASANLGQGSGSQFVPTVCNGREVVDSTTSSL

glutamate EC50 in presence of 10 uM compound (no shift = inactive): inactive
SMILES: O=C(c1ccc(C#Cc2cccc(F)c2)cn1)N1CC2CC2C1 (stereo unspecified)
